How the values were obtained:
[1] = Inhibition of NADH:ubiquinone oxidoreductase from house fly (Musca domestica) flight muscles; format: tissue-based, Muscle tissue
Outline: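 House fly flight-muscle complex I. Activity was measured as NADH oxidation, followed photometrically at 340 nm, with n-decylubiquinone as the electron acceptor.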

Tetranychus urticae = assay: Acaricidal activity of a compound (300 p.p.m.) was evaluated against Tetranychus urticae infected on bean plants; format: functional

SMILES	IC50 [1] [nM]	Activity (Tetranychus urticae) [%]
CC(C)(C)c1ccc(CSc2cc(=O)c3ccccc3o2)cc1	500	0
Cc1c(SCCc2ccc(C(C)(C)C)cc2)oc2ccccc2c1=O	10	80
Cc1c(NCCc2ccc(C(C)(C)C)cc2)oc2ccccc2c1=O	200	0
Cc1c(S(=O)(=O)Cc2ccc(C(C)(C)C)cc2)oc2ccccc2c1=O	160	0
Cc1c(NCc2ccc(C(C)(C)C)cc2)oc2ccccc2c1=O	20	0

Now from value to compound, other results behind:

IC50 [1] [nM]	SMILES	Activity (Tetranychus urticae) [%]
6	CC(C)(C)c1ccc(CSc2oc3ccccc3c(=O)c2Cl)cc1	50
> 200	CCc1c(SCc2ccc(C(C)(C)C)cc2)oc2ccccc2c1=O	0
8	Cc1c(SCc2ccc(C(C)(C)C)cc2)oc2ccccc2c1=O	100
